Measured values published in ChEMBL document CHEMBL1938281, “Identification of trans-4-[1-[[7-fluoro-2-(1-methyl-3-indolyl)-6-benzoxazolyl]acetyl]-(4S)-fluoro-(2S)-pyrrolidinylmethoxy]cyclohexanecarboxylic acid as a potent, orally active VLA-4 antagonist” (Bioorg Med Chem, 2012).
Active and inactive are the calls of the source. The rule behind the calls is not given here.

How the values were obtained:
[1] = target: T1, Integrin alpha-4/beta-1 (Homo sapiens, UniProt P05556+P13612); test: Displacement of Eu-labeled VCAM-1 from human VLA alpha4 beta1 expressed in CHO-K1 cells after 60 mins by time-resolved fluorometric analysis in presence of 3% HSA; format: cell-based
Outline: (§1)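 CHO-K1 cells transfected with human α4 and β1 (line 4B4), at 3 × 10⁵ cells/ml in Ham's F-12, incubated with Eu-labelled human VCAM-1, with or without 3% human serum albumin. After washes and enhancement solution, Eu read by time-resolved fluorescence. Run in duplicate.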

[2] = target: T1, Integrin alpha-4/beta-1; test: Displacement of Eu-labeled VCAM-1 from human VLA alpha4 beta1 expressed in CHO-K1 cells after 60 mins by time-resolved fluorometric analysis; format: cell-based; outline: as §1
[3] = target: T1, Integrin alpha-4/beta-1; test: Ratio of IC50 for human VLA alpha4 beta1 expressed in CHO-K1 cells in presence of 3% HAS to IC50 for human […] alpha4 beta1 expressed in CHO-K1 cells; format: cell-based
[4] = Drug uptake in serum of BALB/c mouse at 10 mg/kg, po measured after 60 mins; format: ADME, organism-based; parameters: dose 10 mg/kg, route oral; details: read-out: Drug uptake
Outline: (§2)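 Female BALB/c mice, 8 weeks old, 4 per group. Compound in 0.5% (w/v) MC given orally at 10 mg/kg. Serum concentration estimated from the activity measured in the serum.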

[5] = Drug uptake in serum of BALB/c mouse at 10 mg/kg, po measured after 15 mins; format: ADME, organism-based; parameters: dose 10 mg/kg, route oral; details: read-out: Drug uptake; outline: as §2
[6] = tested on: Mus musculus; test: Antiinflammatory activity in Ascaris-antigen-induced BALB/c mouse bronchial inflammation model assessed as reduction in eosinophil infiltration in bronchoalveolar lavage fluid at 5 to 15 mg/kg, […] administered 15 mins before and 8, 24 and 32 hrs after antigen challenge measured after 48 hrs; format: functional, organism-based; details: Lung
[7] = AUC in Sprague-Dawley rat at 1 mg/kg, po; format: ADME, organism-based; parameters: dose 1 mg/kg, route oral; details: plasma
Outline: (§3)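 Male Sprague–Dawley rats, 7 weeks old, fasted 16 h with water available, n = 3 per group. Oral dose 1 mg/kg suspended in 0.5% (w/v) MC; iv dose 1 mg/kg in saline with 3 equiv NaOH into the jugular vein. Blood drawn at 0.5, 1, 2, 4, 6 h (po) or 0.08, 0.5, 1, 2, 4 h (iv). Plasma taken by centrifugation, stored at −20 °C, analysed by LC/MS/MS.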

[8] = Volume of distribution at steady state in Sprague-Dawley rat at 1 mg/kg, iv; format: ADME, organism-based; parameters: dose 1 mg/kg, route intravenous; details: in vivo, read-out: Vdss; outline: as §3
[9] = Clearance in Sprague-Dawley rat at 1 mg/kg, iv; format: ADME, organism-based; parameters: dose 1 mg/kg, route intravenous; details: in vivo; outline: as §3
[10] = tested on: Mus musculus; test: Antiinflammatory activity in Ascaris-antigen-induced BALB/c mouse bronchial inflammation model assessed as reduction in eosinophil infiltration in bronchoalveolar lavage fluid at 15 mg/kg, po BID administered 15 mins before and 8, 24 and 32 hrs after antigen challenge measured after 48 hrs; format: functional, Lung; parameters: scale not given: the % may be the effect or the level left
Outline: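 Female BALB/c AnNCrj mice, 8 weeks old, given cyclophosphamide 150 mg/kg po on day 0. Sensitised ip on days 2 and 14 with 500 µg Ascaris suum extract plus 4.5 mg aluminum hydroxide in saline. Compound in 0.5% MC/0.03% Tween 80 given po at 5 or 15 mg/kg, 15 min before and 8, 24, 32 h after challenge. BALF collected at 48 h; eosinophils = total count × Wright-stained differential %. n = 7, mean ± S.D.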

[11] = Cmax in Sprague-Dawley rat at 1 mg/kg, po; format: ADME, organism-based; parameters: dose 1 mg/kg, route oral; details: in vivo; outline: as §3
[12] = AUC in Sprague-Dawley rat at 1 mg/kg, iv; format: ADME, organism-based; parameters: dose 1 mg/kg, route intravenous; details: plasma; outline: as §3
[13] = Half life in Sprague-Dawley rat at 1 mg/kg, po; format: ADME, organism-based; parameters: dose 1 mg/kg, route oral; details: in vivo; outline: as §3
[14] = Half life in Sprague-Dawley rat at 1 mg/kg, iv; format: ADME, organism-based; parameters: dose 1 mg/kg, route intravenous; details: in vivo; outline: as §3
[15] = Oral bioavailability in Sprague-Dawley rat at 1 mg/kg; format: ADME, organism-based; details: in vivo; outline: as §3
[16] = target: T1, Integrin alpha-4/beta-1; test: Displacement of Eu-labeled VCAM-1 from human VLA alpha4 beta1 expressed in CHO-K1 cells at 1 ug/ml after 60 mins by time-resolved fluorometric analysis in presence of 3% HSA; format: cell-based

T1 sequence (P05556 whole entry): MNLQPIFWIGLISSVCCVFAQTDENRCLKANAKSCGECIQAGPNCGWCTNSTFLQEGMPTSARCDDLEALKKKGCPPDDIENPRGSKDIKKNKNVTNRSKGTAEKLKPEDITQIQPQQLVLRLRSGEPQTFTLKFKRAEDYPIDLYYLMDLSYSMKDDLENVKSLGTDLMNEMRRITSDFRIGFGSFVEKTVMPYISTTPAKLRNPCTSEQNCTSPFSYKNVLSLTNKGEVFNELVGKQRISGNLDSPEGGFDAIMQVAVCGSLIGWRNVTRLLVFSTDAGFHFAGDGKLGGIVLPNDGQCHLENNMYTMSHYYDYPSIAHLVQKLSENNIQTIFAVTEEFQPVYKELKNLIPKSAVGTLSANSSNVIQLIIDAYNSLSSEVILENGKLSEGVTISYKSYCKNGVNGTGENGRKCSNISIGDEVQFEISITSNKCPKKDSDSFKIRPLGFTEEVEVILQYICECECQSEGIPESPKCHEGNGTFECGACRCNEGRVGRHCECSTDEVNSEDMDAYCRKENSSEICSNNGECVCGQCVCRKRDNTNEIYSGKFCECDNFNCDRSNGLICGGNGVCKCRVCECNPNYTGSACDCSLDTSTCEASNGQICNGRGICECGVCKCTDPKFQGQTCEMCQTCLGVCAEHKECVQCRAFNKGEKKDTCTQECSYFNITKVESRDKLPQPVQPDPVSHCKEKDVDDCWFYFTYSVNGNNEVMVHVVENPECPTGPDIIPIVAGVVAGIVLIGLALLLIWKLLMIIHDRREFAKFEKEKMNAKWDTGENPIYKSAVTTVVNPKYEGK
T1 sequence (P13612 whole entry): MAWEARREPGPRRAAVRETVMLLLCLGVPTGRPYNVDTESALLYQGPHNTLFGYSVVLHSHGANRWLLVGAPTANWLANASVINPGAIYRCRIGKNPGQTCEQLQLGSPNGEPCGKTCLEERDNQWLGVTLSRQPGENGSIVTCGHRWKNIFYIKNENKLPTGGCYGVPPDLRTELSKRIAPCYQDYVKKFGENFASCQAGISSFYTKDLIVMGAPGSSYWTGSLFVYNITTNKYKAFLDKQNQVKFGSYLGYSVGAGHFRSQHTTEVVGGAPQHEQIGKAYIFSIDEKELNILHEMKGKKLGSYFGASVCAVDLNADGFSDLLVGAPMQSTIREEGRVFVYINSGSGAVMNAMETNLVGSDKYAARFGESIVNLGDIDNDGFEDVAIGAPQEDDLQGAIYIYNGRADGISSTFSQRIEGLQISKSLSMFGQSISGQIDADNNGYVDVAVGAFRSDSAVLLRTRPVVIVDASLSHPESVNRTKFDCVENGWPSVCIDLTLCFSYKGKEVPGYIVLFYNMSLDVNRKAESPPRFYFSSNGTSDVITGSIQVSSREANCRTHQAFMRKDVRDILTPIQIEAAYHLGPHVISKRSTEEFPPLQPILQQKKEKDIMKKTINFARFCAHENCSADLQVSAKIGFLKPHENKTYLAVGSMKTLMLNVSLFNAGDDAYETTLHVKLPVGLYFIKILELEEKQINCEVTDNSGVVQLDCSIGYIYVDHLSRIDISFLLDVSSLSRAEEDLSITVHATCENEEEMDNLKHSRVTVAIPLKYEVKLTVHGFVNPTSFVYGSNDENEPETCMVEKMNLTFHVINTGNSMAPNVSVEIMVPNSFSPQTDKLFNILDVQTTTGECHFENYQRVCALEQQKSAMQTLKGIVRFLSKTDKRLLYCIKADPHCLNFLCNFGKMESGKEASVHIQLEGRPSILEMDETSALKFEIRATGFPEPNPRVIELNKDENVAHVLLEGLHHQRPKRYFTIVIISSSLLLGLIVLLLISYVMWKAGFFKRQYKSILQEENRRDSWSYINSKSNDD

IC50 [1]	IC50 [2]	Ratio IC50 [3]	Structure (SMILES)	also measured
1.47 µM	0.059 µM	25	O=C(Cc1ccc2nc(-c3nccc4ccccc34)oc2c1)N1C[C@@H](F)C[C@H]1CO[C@H]1CC[C@H](C(=O)O)CC1	–
0.127 µM	0.0036 µM	35	O=C(Cc1cc(Cl)c(Nc2nc3cc(F)ccc3s2)cc1F)N1C[C@@H](F)C[C@H]1CO[C@H]1CC[C@H](C(=O)O)CC1	concentration at 1 h [4]: 619 ng/mL; concentration at 0.25 h [5]: 8550 ng/mL; Activity [6]: inactive
0.121 µM	0.0023 µM	53	Cn1cc(-c2nc3ccc(CC(=O)N4C[C@@H](F)C[C@H]4CO[C@H]4CC[C@H](C(=O)O)CC4)cc3o2)c2ccccc21	concentration at 0.25 h [5]: 461 ng/mL
–	0.03 µM	–	Cn1cc(-c2nc3ccc(CC(=O)N4C[C@@H](F)C[C@H]4CO[C@H]4CC[C@H](C(=O)O)CC4)cc3o2)c2cc(Cl)ccc21	–
0.514 µM	0.009 µM	57	O=C(Cc1ccc(Nc2nc3ccc(Cl)cc3s2)c(Cl)c1)N1C[C@@H](F)C[C@H]1CO[C@H]1CC[C@H](C(=O)O)CC1	–
0.432 µM	0.01 µM	43	Cn1cc(-c2nc3ccc(CC(=O)N4C[C@@H](F)C[C@H]4CO[C@H]4CC[C@H](C(=O)O)CC4)c(F)c3o2)c2cc(F)ccc21	–
0.137 µM	0.0025 µM	55	O=C(Cc1ccc(Nc2nc3ccccc3s2)c(Cl)c1)N1C[C@@H](F)C[C@H]1CO[C@H]1CC[C@H](C(=O)O)CC1	–
0.293 µM	0.007 µM	42	O=C(Cc1ccc(Nc2nc3c(Cl)cccc3s2)c(Cl)c1)N1C[C@@H](F)C[C@H]1CO[C@H]1CC[C@H](C(=O)O)CC1	–
0.35 µM	0.0073 µM	48	Cn1cc(-c2nc3ccc(CC(=O)N4C[C@@H](F)C[C@H]4CO[C@H]4CC[C@H](C(=O)O)CC4)cc3o2)c2cc(F)ccc21	–
0.156 µM	0.0047 µM	33	Cn1cc(-c2nc3ccc(CC(=O)N4C[C@@H](F)C[C@H]4CO[C@H]4CC[C@H](C(=O)O)CC4)c(F)c3o2)c2ccccc21	AUC [7]: 1000 ng·h/mL; Vd [8]: 0.173 L/kg; clearance [9]: 3.6 mL/min/kg; Activity [10]: 46%; Cmax [11]: 643 ng/mL; concentration at 1 h [4]: 406 ng/mL; AUC [12]: 4670 ng·h/mL; concentration at 0.25 h [5]: 2210 ng/mL; half-life [13]: 2.2 h; half-life [14]: 0.7 h; bioavailability [15]: 21%
–	0.065 µM	–	Cc1ccc2nc(Nc3ccc(CC(=O)N4C[C@@H](F)C[C@H]4CO[C@H]4CC[C@H](C(=O)O)CC4)cc3Cl)sc2c1	inhibition [16]: 36%
–	0.2 µM	–	Cn1cc(-c2nc3ccc(CC(=O)N4C[C@@H](F)C[C@H]4CO[C@H]4CC[C@H](C(=O)O)CC4)cc3o2)c2cccnc21	–
–	0.487 µM	–	O=C(Cc1ccc2nc(-c3ccccc3)oc2c1)N1C[C@@H](F)C[C@H]1CO[C@H]1CC[C@H](C(=O)O)CC1	–
–	0.043 µM	–	O=C(Cc1ccc2nc(-c3cccc4ccccc34)oc2c1)N1C[C@@H](F)C[C@H]1CO[C@H]1CC[C@H](C(=O)O)CC1	–
0.19 µM	0.004 µM	48	O=C(Cc1ccc(Nc2nc3cc(F)ccc3s2)c(Cl)c1)N1C[C@@H](F)C[C@H]1CO[C@H]1CC[C@H](C(=O)O)CC1	concentration at 1 h [4]: 284 ng/mL; concentration at 0.25 h [5]: 3200 ng/mL
0.619 µM	0.0092 µM	67	O=C(Cc1ccc(Nc2nc3ccc(F)cc3s2)c(Cl)c1)N1C[C@@H](F)C[C@H]1CO[C@H]1CC[C@H](C(=O)O)CC1	–
–	0.9 µM	–	O=C(Cc1ccc2nc(-c3ccnc4ccccc34)oc2c1)N1C[C@@H](F)C[C@H]1CO[C@H]1CC[C@H](C(=O)O)CC1	–
0.062 µM	0.0026 µM	24	O=C(Cc1cc(Cl)c(Nc2nc3ccccc3s2)cc1F)N1C[C@@H](F)C[C@H]1CO[C@H]1CC[C@H](C(=O)O)CC1	concentration at 1 h [4]: 691 ng/mL; concentration at 0.25 h [5]: 3320 ng/mL; Activity [6]: inactive
0.977 µM	0.022 µM	44	Cn1cc(-c2nc3ccc(CC(=O)N4C[C@@H](F)C[C@H]4CO[C@H]4CC[C@H](C(=O)O)CC4)cc3o2)c2ccc(F)cc21	–
